In test [1] the test system is Nucleic Acid. The test is described as follows: In vitro ability to inhibit HSV DNA polymerase activity in vitro using activated calf thymus DNA as atemplate at dose 400 ug/mL. The format is nucleic-acid assay. The following applies: herpes simplex virus.
Test [2] has as its system Nucleic Acid. In words: In vitro ability to inhibit HSV DNA polymerase activity in vitro using activated calf thymus DNA as atemplate at dose 200 ug/mL. The class given is nucleic-acid assay. The following applies: herpes simplex virus.
Another test deals with BSC-1. The test is described as follows: Evaluation of titer of virus progeny produced in untreated infected cells and in cells treated with the compound by plaque assay on BSC-1 cells. Details: concentration or dose not given beside the values. The class given is functional, Cercopithecidae. An outline of the steps: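 HSV type 1-infected cell cultures were exposed to drug at the maximal nontoxic concentration. Toxicity means cell death within 2 days of drug incubation at 37 °C; the maximal nontoxic level is the concentration whose twofold increase causes toxicity. Progeny virus titer was determined by plaque assay on BSC-1 cells. Yield is expressed as a percentage of the untreated infected-cell yield (taken as 100%).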

Test [3] deals with Nucleic Acid. In words: In vitro ability to inhibit HSV DNA polymerase activity in vitro using activated calf thymus DNA as atemplate at dose 100 ug/mL. The following applies: herpes simplex virus. The format is nucleic-acid assay.
The test system of test [4] is Nucleic Acid. The test is described as follows: In vitro ability to inhibit HSV DNA polymerase activity in vitro using activated calf thymus DNA as atemplate at dose 50 ug/mL. The class given is nucleic-acid assay. Particulars: herpes simplex virus.
Test [5] concerns Human alphaherpesvirus 1. The test is described as follows: Compound were tested for their ability to inhibit HSV replication at their maximal nontoxic concentration. Particulars: herpes simplex virus.
For test [6], the system named is Nucleic Acid. In words: In vitro ability to inhibit HSV DNA polymerase activity in vitro using activated calf thymus DNA as atemplate at dose 25 ug/mL. The class given is nucleic-acid assay. The following applies: herpes simplex virus.
Another test concerns Human alphaherpesvirus 2. In words: Compound were tested for their ability to inhibit HSV replication at their maximal nontoxic concentration; 400 ug/mL of the drug was not toxic. The class given is functional, organism-based. Particulars: herpes simplex virus.
For test [7], the system named is Human alphaherpesvirus 1. In words: In vitro ability to inhibit synthesis of herpes simplex virus (HSV) DNA in isolated nuclei at dose 100 ug/mL.
The test system of test [8] is Human alphaherpesvirus 1. In words: In vitro ability to inhibit synthesis of herpes simplex virus (HSV) DNA in isolated nuclei at dose 200 ug/mL.
The test system of test [9] is Human alphaherpesvirus 1. The test is described as follows: In vitro ability to inhibit synthesis of herpes simplex virus (HSV) DNA in isolated nuclei at dose 25 ug/mL.
The subject of test [10] is Human alphaherpesvirus 1. The test is described as follows: In vitro ability to inhibit synthesis of herpes simplex virus (HSV) DNA in isolated nuclei at dose 400 ug/mL.
Test [11] relates to Human alphaherpesvirus 1. In words: In vitro ability to inhibit synthesis of herpes simplex virus (HSV) DNA in isolated nuclei at dose 50 ug/mL.

Some results are limits rather than exact numbers.

`Cl.Cl.Cn1cc(NC(=O)c2cc(NC(=O)c3cc(NC(=O)CN=C(N)N)cn3C)cn2C)cc1C(=O)NCC(=N)N`: the inhibition with Nucleic Acid [1] was 99%; in the test on Nucleic Acid [2], 99%; in the test on Nucleic Acid [3], 89%; in the test on Nucleic Acid [4], 83%; in the test with Nucleic Acid [6] it was 39%. For the same compound, in the test on BSC-1, the Inhibition turned out to be 99.7%. The compound also showed a Concentration in the test with Human alphaherpesvirus 1 [5] of 100 µg/mL.

With `CC(CC#N)NC(=O)c1cc(NC(=O)c2cc(NC(=O)c3cc(NC(=O)CN=C(N)N)cn3C)cn2C)cn1C.Cl` (stereo not drawn), the Concentration with Human alphaherpesvirus 2 is more than 400 µg/mL. The same compound had an Inhibition in the test on BSC-1 of 90.9%.

In the case of `Cl.Cl.Cn1cc(NC(=O)c2cc(NC(=O)CNC(=N)N)cn2C)cc1C(=O)NCCC(=N)N` [CONGOCIDINE], the inhibition in the test on Nucleic Acid [1] worked out at 93%; with Nucleic Acid [2], 90%; in the test on Nucleic Acid [3] it was 78%; with Nucleic Acid [4] it was 61%; in the test with Nucleic Acid [6] it was 30%. The compound also yielded an inhibition at 100 µg/mL in the test with Human alphaherpesvirus 1 [7] of 61%. Besides, the inhibition at 200 µg/mL in the test with Human alphaherpesvirus 1 [8] stood at 71%. Moreover, testing at 25 µg/mL in the test on Human alphaherpesvirus 1 [9] gave an inhibition of 64%. Further, the Inhibition in the test on BSC-1 worked out at 98.1%. Moreover, in the test on Human alphaherpesvirus 1 [10], the inhibition at 400 µg/mL is 88%. For the same compound, 50 µg/mL produced 67% inhibition in the test with Human alphaherpesvirus 1 [11]. The same compound yielded a Concentration with Human alphaherpesvirus 1 [5] of 5 µg/mL.

Turning to `Cl.Cn1cc(NC(=O)c2cc(NC(=O)c3cc(NC(=O)CN=C(N)N)cn3C)cn2C)cc1C(=O)NCCC#N`, the inhibition in the test on Nucleic Acid [1] is 91%; with Nucleic Acid [2] it was 79%; in the test on Nucleic Acid [3], 68%; with Nucleic Acid [4], 35%; with Nucleic Acid [6], 12%. Moreover, at 200 µg/mL the inhibition with Human alphaherpesvirus 1 [8] was 87%. Besides, the inhibition at 25 µg/mL in the test with Human alphaherpesvirus 1 [9] worked out at 56%. The same compound registered an Inhibition with BSC-1 of 93.14%. In addition, 400 µg/mL produced 89% inhibition in the test on Human alphaherpesvirus 1 [10]. The compound also gave an inhibition at 50 µg/mL with Human alphaherpesvirus 1 [11] of 68%. In the test on Human alphaherpesvirus 1 [5], this compound displayed a Concentration of 50 µg/mL.

Take `Cl.Cl.Cn1cc(NC(=O)c2cc(NC(=O)c3cc(NC=O)cn3C)cn2C)cc1C(=O)NCCC(=N)N`: the inhibition came out at 99% with Nucleic Acid [1]; 98% with Nucleic Acid [2]; 85% in the test with Nucleic Acid [3]; 62% in the test on Nucleic Acid [4]; 20% with Nucleic Acid [6]. Moreover, at 100 µg/mL the inhibition with Human alphaherpesvirus 1 [7] was 89%. The inhibition at 200 µg/mL in the test on Human alphaherpesvirus 1 [8] turned out to be 95%. Moreover, in the test on Human alphaherpesvirus 1 [9], the inhibition at 25 µg/mL is 79%. For the same compound, the Inhibition in the test with BSC-1 was determined as 99.7%. Besides, the inhibition at 400 µg/mL in the test on Human alphaherpesvirus 1 [10] stood at 98%. Moreover, the inhibition at 50 µg/mL with Human alphaherpesvirus 1 [11] is 85%. For the same compound, the Concentration in the test on Human alphaherpesvirus 1 [5] came to 25 µg/mL.

Turning to `Cl.Cl.Cn1cc(NC(=O)c2cc(NC(=O)c3cc(NC(=O)CN=C(N)N)cn3C)cn2C)cc1C(=O)NCCC(=N)N`, the inhibition in the test on Nucleic Acid [1] came to 99%; in the test on Nucleic Acid [2], 94%; in the test on Nucleic Acid [3], 93%; with Nucleic Acid [4], 64%; in the test with Nucleic Acid [6] it was 25%. Moreover, in the test with Human alphaherpesvirus 1 [7], testing at 100 µg/mL gave an inhibition of 92%. The compound also registered an inhibition at 200 µg/mL in the test with Human alphaherpesvirus 1 [8] of 97%. The compound further displayed an inhibition at 25 µg/mL in the test with Human alphaherpesvirus 1 [9] of 78%. In addition, the Inhibition in the test with BSC-1 came out at 99.7%. Also, in the test on Human alphaherpesvirus 1 [10], the inhibition at 400 µg/mL amounted to 97%. Also, testing at 50 µg/mL in the test with Human alphaherpesvirus 1 [11] gave an inhibition of 84%. The same compound yielded a Concentration in the test on Human alphaherpesvirus 1 [5] of 25 µg/mL.

Turning to `CC(CC(=N)N)NC(=O)c1cc(NC(=O)c2cc(NC(=O)c3cc(NC(=O)CN=C(N)N)cn3C)cn2C)cn1C.Cl.Cl` (stereo not drawn), the inhibition in the test on Nucleic Acid [1] is 97%; with Nucleic Acid [2] it was 96%; in the test with Nucleic Acid [3], 83%; with Nucleic Acid [4], 59%; in the test on Nucleic Acid [6], 26%. Moreover, in the test with Human alphaherpesvirus 1 [7], at 100 µg/mL the inhibition was 83%. Further, in the test with Human alphaherpesvirus 1 [8], the inhibition at 200 µg/mL was 91%. This compound also yielded an inhibition at 25 µg/mL in the test with Human alphaherpesvirus 1 [9] of 56%. The Inhibition with BSC-1 turned out to be 99.3%. The same compound returned an inhibition at 400 µg/mL in the test on Human alphaherpesvirus 1 [10] of 97%. The same compound registered an inhibition at 50 µg/mL in the test on Human alphaherpesvirus 1 [11] of 73%. The compound further showed a Concentration in the test on Human alphaherpesvirus 1 [5] of 10 µg/mL.

One may read the inhibition as the drop in the measured response relative to a control, in per cent. The term Inhibition denotes the relative decrease from the control value, in per cent.

The values are drawn from ChEMBL document CHEMBL1121548, “Structure-activity relationships of pyrrole amidine antiviral antibiotics. 2. Preparation of mono- and tripyrrole derivatives of congocidine” (1980).
